Screens from PubChem.
JNK3 inh – JNK3 kinase activity inhibitors, primary screen, biochemical, human, purified enzyme; Mitogen-activated protein kinase 10 (Homo sapiens), P53779; HTS; inhibition, % at 8 µM; hit rate 0.61% among 60,000; in the data active means inhibition above about 17%;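 further: 0% = DMSO and 100% = reference inhibitor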
TNAP act mid DEA – human TNAP enzyme activators, primary screen, biochemical, luminescent, intermediate phosphate acceptor level | purified TNAP, CDP-star luminescence, 100 mM DEA, 30 min; active compounds read high; scale: 0 levamisole-inhibited, 1 vehicle-only enzyme | activation factor at 20 µM | 64,000 tested, under 10 active;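 active means activation factor of at least 2 at 20 µM, relative to controls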
HEK293 NFkB inh – inhibitors of PMA/ionomycin-induced NF-kB reporter, primary screen, antigen receptor NF-kB inhibitor project, cell-based, HEK-293 luciferase reporter, luminescence. HEK-293 NF-kB luciferase reporter. inhibition, % at 3 µM. hit rate 0.21% among 62,000;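 active means inhibition above the mean of all tested compounds plus 3 SD, cut at about 40% in these data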;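 further: 0% = stimulated DMSO wells and 100% = 10 µM reference inhibitor 5653914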
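Timing: 1 h pretreatment, 16 h stimulation, 37 °C; system: HEK-293 cells with stable firefly luciferase reporter driven by four HIV NF-kB elements; doses: 3 µM once, 0.30% DMSO; measured by: luciferase luminescence; control set: DMSO and 10 µM reference inhibitor; repeats: single test; reagent: PMA plus ionomycin mix as NF-kB-activating stimulus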
ROCK2 inh – inhibitors of human ROCK2 kinase, primary screen, biochemical, high-throughput, luminescence. Rho-associated protein kinase 2 (Homo sapiens), O75116. purified ROCK2, Kinase-Glo ATP depletion luminescence. hit rate 0.35% among 60,000. inhibition, % at 6 µM;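 active means inhibition above the screen-wide mean inhibition plus 3 SD, cut at about 18% in these data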;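 further: plate controls were DMSO wells for no effect and Y-27632 control wells after no-enzyme background subtraction for full effect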
PKA kinase inh – inhibitors of human PKA kinase activity, primary screen, biochemical, ATP-depletion luminescence, Kemptide substrate; cAMP-dependent protein kinase catalytic subunit alpha (Homo sapiens), P17612; PKA Kemptide phosphorylation, Kinase-Glo ATP luminescence; inhibition, % at 6 µM; hit rate 0.1% among 65,000;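 active means inhibition above the screen-wide mean inhibition plus 3 SD, cut at about 21% in these data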
Hsp90 inh – tumor Hsp90 inhibitors, primary screen, cell lysate, fluorescence polarization, NCI-N417 lysate | Heat shock protein HSP 90-alpha (Homo sapiens), P07900 | Cy3B-geldanamycin FP displacement | inhibition, % at 30 µM | hit rate 0.35% among 64,000;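 active means inhibition above 50%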;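 further: 0% = tracer plus lysate wells and 100% = tracer alone without lysate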
* hit, by the source's call; x = no result given. A selection: hits, their analogues and other compounds. The true share with any hit is near 0.94%.

SMILES | JNK3 inh | TNAP act mid DEA | HEK293 NFkB inh | ROCK2 inh | PKA kinase inh | Hsp90 inh
NC1CCc2cc(O)c(O)cc2C1 (stereo not drawn) | x | x | x | x | x | 53*
CCn1nc(-c2ccccc2)nc2c(=O)n(C)c(=O)nc1-2 | 55* | 0.8 | 90* | 72* | 4 | 89*
CN(N=O)c1cc(O)ccc1O | x | x | x | x | x | 99*
C[C@H]1CCC[C@@H](O)CCC/C=C/c2cc(O)cc(O)c2C(=O)O1 | x | 0.9 | 36 | x | 3 | x
Nc1ncnc2c1ncn2[C@@H]1O[C@H](COP(=O)(O)CP(=O)(O)OP(=O)(O)O)[C@H](O)C1O (stereo partly drawn) | x | x | x | x | x | 1
C[C@H]1CCC[C@H](O)CCCCCc2cc(O)cc(O)c2C(=O)O1 | 3 | 1 | 10 | 4 | 3 | 87*
O=C(CCCCCn1c(=S)[nH]c2ccccc2c1=O)N1CCC2(CC1)OCCO2 | 28* | 0.9 | 7 | -12 | -2 | -3
NC(Cn1oc(=O)[nH]c1=O)C(=O)O (stereo not drawn) | x | x | x | x | x | 41
C=CCN(CC=C)Cc1c[nH]c2ccccc12 | 0 | 0.9 | 23 | 2 | 4 | -6
C=CCN1C[C@@H](C)N([C@H](c2ccc(C(=O)N(CC)CC)cc2)c2cccc(OC)c2)C[C@@H]1C | x | x | x | x | x | -2
O/N=C/c1c[nH]c2ccccc12 | 5 | 1 | -1 | 82* | 64* | -11
